In ChEMBL document CHEMBL3098013, “Novel pyrazole integrated 1,3,4-oxadiazoles: synthesis, characterization and antimicrobial evaluation” (2014):
Values after ≈ are worked out from the molar mass of the structure shown.

Tests used:
Format in all cases: functional
Fusarium verticillioides [1] = test: Antimicrobial activity against Fusarium moniliforme MTCC 156 after 48 hrs by microdilution method; details: MTCC 156, 48 h
Outline: (§1)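 The minimal inhibitory concentration was determined by dilution, alongside minimal bactericidal concentration for bacterial strains and minimal fungicidal concentration for fungal strains. Tests were run in six replicates, and the value is the mean of at least three determinations.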

Fusarium oxysporum [2] = test: Antimicrobial activity against Fusarium oxysporum MTCC 284 after 48 hrs by microdilution method; details: MTCC 284, 48 h; outline: as §1
Aspergillus niger [3] = test: Antimicrobial activity against Aspergillus niger MTCC 281 after 48 hrs by microdilution method; details: MTCC 281, 48 h; outline: as §1
Aspergillus flavus [4] = test: Antimicrobial activity against Aspergillus flavus MTCC 873 after 48 hrs by microdilution method; details: MTCC 873, 48 h; outline: as §1
Klebsiella pneumoniae [5] = test: Antimicrobial activity against Klebsiella pneumoniae MTCC 3384 after 24 hrs by microdilution method; details: MTCC 3384, 24 h; outline: as §1
Escherichia coli [6] = test: Antimicrobial activity against Escherichia coli MTCC 724 after 24 hrs by microdilution method; details: MTCC 724, 24 h; outline: as §1
Staphylococcus aureus [7] = test: Antimicrobial activity against Staphylococcus aureus MTCC 96 after 24 hrs by microdilution method; details: MTCC 96, 24 h; outline: as §1
Bacillus cereus [8] = test: Antimicrobial activity against Bacillus cereus MTCC 8372 after 24 hrs by microdilution method; details: MTCC 8372, 24 h; outline: as §1
Fusarium verticillioides [9] = test: Antimicrobial activity against Fusarium moniliforme MTCC 156 at 100 ug/ml after 48 hrs by disc diffusion method; details: MTCC 156, 48 h, read-out: DIZ
Outline: (§2)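 Agar diffusion read-out is the diameter of the inhibition zone in mm. Each test was run in six replicates and reported as mean ± standard deviation, taken from at least three determinations.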

Fusarium verticillioides [10] = test: Antimicrobial activity against Fusarium moniliforme MTCC 156 at 50 ug/ml after 48 hrs by disc diffusion method; details: MTCC 156, 48 h, read-out: DIZ; outline: as §2
Fusarium oxysporum [11] = test: Antimicrobial activity against Fusarium oxysporum MTCC 284 at 100 ug/ml after 48 hrs by disc diffusion method; details: MTCC 284, 48 h, read-out: DIZ; outline: as §2
Fusarium oxysporum [12] = test: Antimicrobial activity against Fusarium oxysporum MTCC 284 at 50 ug/ml after 48 hrs by disc diffusion method; details: MTCC 284, 48 h, read-out: DIZ; outline: as §2
Aspergillus niger [13] = test: Antimicrobial activity against Aspergillus niger MTCC 281 at 100 ug/ml after 48 hrs by disc diffusion method; details: MTCC 281, 48 h, read-out: DIZ; outline: as §2
Aspergillus niger [14] = test: Antimicrobial activity against Aspergillus niger MTCC 281 at 50 ug/ml after 48 hrs by disc diffusion method; details: MTCC 281, 48 h, read-out: DIZ; outline: as §2
Aspergillus flavus [15] = test: Antimicrobial activity against Aspergillus flavus MTCC 873 at 100 ug/ml after 48 hrs by disc diffusion method; details: MTCC 873, 48 h, read-out: DIZ; outline: as §2
Aspergillus flavus [16] = test: Antimicrobial activity against Aspergillus flavus MTCC 873 at 50 ug/ml after 48 hrs by disc diffusion method; details: MTCC 873, 48 h, read-out: DIZ; outline: as §2
Klebsiella pneumoniae [17] = test: Antimicrobial activity against Klebsiella pneumoniae MTCC 3384 at 100 ug/ml after 24 hrs by disc diffusion method; details: MTCC 3384, 24 h, read-out: DIZ; outline: as §2
Escherichia coli [18] = test: Antimicrobial activity against Escherichia coli MTCC 724 at 100 ug/ml after 24 hrs by disc diffusion method; details: MTCC 724, 24 h, read-out: DIZ; outline: as §2
Klebsiella pneumoniae [19] = test: Antimicrobial activity against Klebsiella pneumoniae MTCC 3384 at 50 ug/ml after 24 hrs by disc diffusion method; details: MTCC 3384, 24 h, read-out: DIZ; outline: as §2
Escherichia coli [20] = test: Antimicrobial activity against Escherichia coli MTCC 724 at 50 ug/ml after 24 hrs by disc diffusion method; details: MTCC 724, 24 h, read-out: DIZ; outline: as §2
Staphylococcus aureus [21] = test: Antimicrobial activity against Staphylococcus aureus MTCC 96 at 100 ug/ml after 24 hrs by disc diffusion method; details: MTCC 96, 24 h, read-out: DIZ; outline: as §2
Staphylococcus aureus [22] = test: Antimicrobial activity against Staphylococcus aureus MTCC 96 at 50 ug/ml after 24 hrs by disc diffusion method; details: MTCC 96, 24 h, read-out: DIZ; outline: as §2
Bacillus cereus [23] = test: Antimicrobial activity against Bacillus cereus MTCC 8372 at 100 ug/ml after 24 hrs by disc diffusion method; details: MTCC 8372, 24 h, read-out: DIZ; outline: as §2
Bacillus cereus [24] = test: Antimicrobial activity against Bacillus cereus MTCC 8372 at 50 ug/ml after 24 hrs by disc diffusion method; details: MTCC 8372, 24 h, read-out: DIZ; outline: as §2

Structure (SMILES)	MFC (Fusarium verticillioides [1])	MIC (Fusarium verticillioides [1])	MFC (Fusarium oxysporum [2])	MIC (Fusarium oxysporum [2])	MFC (Aspergillus niger [3])	MIC (Aspergillus niger [3])	MFC (Aspergillus flavus [4])	MIC (Aspergillus flavus [4])	MBC (Klebsiella pneumoniae [5])	MIC (Klebsiella pneumoniae [5])	MBC (Escherichia coli [6])	MIC (Escherichia coli [6])	MBC (Staphylococcus aureus [7])	MIC (Staphylococcus aureus [7])	MBC (Bacillus cereus [8])	MIC (Bacillus cereus [8])	zone of inhibition at 100 µg/mL (Fusarium verticillioides [9])	zone of inhibition at 50 µg/mL (Fusarium verticillioides [10])	zone of inhibition at 100 µg/mL (Fusarium oxysporum [11])	zone of inhibition at 50 µg/mL (Fusarium oxysporum [12])	other results
Cc1c(-c2nnc(-c3ccccc3)o2)c(-c2ccc([N+](=O)[O-])cc2)nn1-c1ccccc1	275 µg/mL (≈ 649 µM)	45 µg/mL (≈ 106 µM)	280 µg/mL (≈ 661 µM)	40 µg/mL (≈ 94.5 µM)	290 µg/mL (≈ 685 µM)	40 µg/mL (≈ 94.5 µM)	290 µg/mL (≈ 685 µM)	50 µg/mL (≈ 118 µM)	180 µg/mL (≈ 425 µM)	25 µg/mL (≈ 59 µM)	190 µg/mL (≈ 449 µM)	25 µg/mL (≈ 59 µM)	150 µg/mL (≈ 354 µM)	20 µg/mL (≈ 47.2 µM)	150 µg/mL (≈ 354 µM)	20 µg/mL (≈ 47.2 µM)	14 mm	5 mm	10 mm	8 mm	zone of inhibition at 100 µg/mL (Aspergillus niger [13]): 12 mm; zone of inhibition at 50 µg/mL (Aspergillus niger [14]): 8 mm; zone of inhibition at 100 µg/mL (Aspergillus flavus [15]): 14 mm; zone of inhibition at 50 µg/mL (Aspergillus flavus [16]): 6 mm; zone of inhibition at 100 µg/mL (Klebsiella pneumoniae [17]): 12 mm; zone of inhibition at 100 µg/mL (Escherichia coli [18]): 18 mm; zone of inhibition at 50 µg/mL (Klebsiella pneumoniae [19]): 9 mm; zone of inhibition at 50 µg/mL (Escherichia coli [20]): 9 mm; zone of inhibition at 100 µg/mL (Staphylococcus aureus [21]): 18 mm; zone of inhibition at 50 µg/mL (Staphylococcus aureus [22]): 10 mm; zone of inhibition at 100 µg/mL (Bacillus cereus [23]): 20 mm; zone of inhibition at 50 µg/mL (Bacillus cereus [24]): 14 mm
Cc1c(-c2nnc(-c3ccc([N+](=O)[O-])cc3)o2)c(-c2ccccc2)nn1-c1ccccc1	290 µg/mL (≈ 685 µM)	50 µg/mL (≈ 118 µM)	275 µg/mL (≈ 649 µM)	40 µg/mL (≈ 94.5 µM)	280 µg/mL (≈ 661 µM)	45 µg/mL (≈ 106 µM)	290 µg/mL (≈ 685 µM)	55 µg/mL (≈ 130 µM)	185 µg/mL (≈ 437 µM)	25 µg/mL (≈ 59 µM)	180 µg/mL (≈ 425 µM)	25 µg/mL (≈ 59 µM)	190 µg/mL (≈ 449 µM)	25 µg/mL (≈ 59 µM)	200 µg/mL (≈ 472 µM)	25 µg/mL (≈ 59 µM)	8 mm	6 mm	8 mm	6 mm	zone of inhibition at 100 µg/mL (Aspergillus niger [13]): 11 mm; zone of inhibition at 50 µg/mL (Aspergillus niger [14]): 2 mm; zone of inhibition at 100 µg/mL (Aspergillus flavus [15]): 12 mm; zone of inhibition at 50 µg/mL (Aspergillus flavus [16]): 3 mm; zone of inhibition at 100 µg/mL (Klebsiella pneumoniae [17]): 10 mm; zone of inhibition at 100 µg/mL (Escherichia coli [18]): 20 mm; zone of inhibition at 50 µg/mL (Klebsiella pneumoniae [19]): 7 mm; zone of inhibition at 50 µg/mL (Escherichia coli [20]): 11 mm; zone of inhibition at 100 µg/mL (Staphylococcus aureus [21]): 10 mm; zone of inhibition at 50 µg/mL (Staphylococcus aureus [22]): 5 mm; zone of inhibition at 100 µg/mL (Bacillus cereus [23]): 14 mm; zone of inhibition at 50 µg/mL (Bacillus cereus [24]): 6 mm
